Screening data as filed in PubChem.
Rows were chosen to be rich in hits. Some 1.2% of all compounds tested hit in one or more screens of this group.
Bfl-1 A1 inh: inhibitors of the anti-apoptotic protein A1, read as caspase activation; MEF A1-2A-BIM cells, Caspase-Glo 3/7 luminescence, 3 h; percent of clofoctol response, vehicle zero; caspase activation, % (test concentration not listed); 330,000 compounds, 0.066% hits; AID 2462;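 active means over half of replicate activation scores above 10%, or exactly half above 10 with the replicate mean above 10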
MsrA inhibitor: bovine MsrA inhibition; purified bovine MsrA, absorbance read-out; inhibition, % at 15.5 µM; 360,000 compounds, 0.75% hits; AID 651718; in the data active means inhibition above about 4.5%;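 further: 0% = vehicle wells with enzyme and 100% = reference inhibitor wells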
proCasp3 act: activators of human procaspase-3; P42574; recombinant procaspase-3 D3A, Ac-DEVD-pNA absorbance 405 nm; activation, % at 8.5 µM; 330,000 compounds, 0.11% hits;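 active means activation above the mean of all tested compounds plus 3 SD, cut at about 21% in these data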;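 further: 0% = DMSO alone and 100% = DMSO wells spiked with extra 5 µM PC-3 D3A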
Target sequence (P42574 whole entry D9A/D28A/D175A): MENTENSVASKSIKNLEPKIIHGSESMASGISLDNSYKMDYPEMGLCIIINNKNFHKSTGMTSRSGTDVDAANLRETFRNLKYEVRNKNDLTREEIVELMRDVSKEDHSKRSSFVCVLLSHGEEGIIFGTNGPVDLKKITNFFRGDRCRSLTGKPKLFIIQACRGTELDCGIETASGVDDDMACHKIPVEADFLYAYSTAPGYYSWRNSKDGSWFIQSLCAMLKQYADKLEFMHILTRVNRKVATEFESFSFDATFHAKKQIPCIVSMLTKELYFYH
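Technique: 405 nm absorbance of p-nitroaniline, reads at 0 and 120 min; Test system: Procaspase-3 D3A mutant; Incubation: 1 h enzyme-compound preincubation, then 2 h substrate reaction, 25 °C; Repeats: singlicate, each compound tested once; Benchmarks: low control DMSO wells, high control DMSO plus 5 µM PC-3 D3A.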
proCasp7 act: counter-screen for procaspase-3 activators: activators of human procaspase-7. P55210. recombinant procaspase-7, Ac-DEVD-pNA absorbance 405 nm; D23A/D198A/D206A triple mutant, cannot self-cleave; scale: DMSO 0, 5 µM enzyme 100. activation, % at 8.5 µM. 330,000 compounds, 0.093% hits. AID 463210;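 active means percent activation above the screen-wide mean plus 3 SD, cut at about 25% in these data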
Target sequence (P55210 whole entry D23A/D198A/D206A): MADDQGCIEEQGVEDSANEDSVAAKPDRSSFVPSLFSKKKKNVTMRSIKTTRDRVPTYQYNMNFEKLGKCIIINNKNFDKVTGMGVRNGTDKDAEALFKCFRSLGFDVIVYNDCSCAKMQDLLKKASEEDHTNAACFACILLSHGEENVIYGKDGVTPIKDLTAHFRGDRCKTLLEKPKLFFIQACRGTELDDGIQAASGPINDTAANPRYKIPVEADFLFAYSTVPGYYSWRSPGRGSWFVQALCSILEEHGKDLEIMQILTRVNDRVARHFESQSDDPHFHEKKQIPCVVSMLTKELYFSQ
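signal = Epi-absorbance of released pNA at 405 nm, two timepoints | assay system = Uncleavable procaspase-7 mutant enzyme | reagent = Ac-DEVD-pNA substrate, 400 µM as added | times = 1 h enzyme–compound preincubation and 2 h substrate reaction, both 25 °C | benchmarks = low DMSO alone, high DMSO plus 5 µM PC-7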
MsrA act: activators of bovine methionine sulfoxide reductase A; activation, % at 10.6 µM; 360,000 compounds, 0.3% hits; purified bovine MsrA, absorbance read-out; in the data active means activation above about 7.5%;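 further: 0% = vehicle and 100% = reference activator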
An asterisk follows results filed as active.

COc1cc(/C=N/NC(=O)c2cccc(N3CCCC3=O)c2)ccc1O was read as Bfl-1 A1 inh 0.5, MsrA inhibitor 5.4*, proCasp3 act 3.8, proCasp7 act -12.0 and MsrA act -3.9.
Screening Clc1ccc(-c2nnnn2-c2ccc(Cl)c(Cl)c2)cc1Cl returned Bfl-1 A1 inh 0.6, MsrA inhibitor 15.6*, proCasp3 act -3.7, proCasp7 act 0.2 and MsrA act -1.6.
CN(N=Nc1nc[nH]c1C(N)=O)C1CCCCC1 was read as MsrA inhibitor 4.6* and MsrA act -15.7.
N#C/C(=C(/O)CCCl)c1ccccn1 was read as Bfl-1 A1 inh 0.4, MsrA inhibitor 1.0, proCasp3 act -7.0, proCasp7 act -8.0 and MsrA act -3.2.
For O=S(=O)(NCc1ccccc1)c1cc(Br)ccc1Br the results were MsrA inhibitor 0.3.
O=C(COC(=O)c1cc(-c2ccc(Cl)s2)nc2ccccc12)NCc1ccco1 was read as Bfl-1 A1 inh -0.6, MsrA inhibitor 4.6*, proCasp3 act -10.4, proCasp7 act -3.2 and MsrA act -3.2.
Screening CC(NC(=O)COC(=O)c1ccc2c(c1)S(=O)(=O)N=C1CCCCCN12)C12CC3CC(CC(C3)C1)C2 (configuration not stated) returned Bfl-1 A1 inh 7.2*, MsrA inhibitor 0.4, proCasp3 act -1.0, proCasp7 act 9.8 and MsrA act -1.9.
For Cc1nc(SCC(=O)NCC2CCCO2)c2cc(-c3ccccc3)sc2n1 (configuration not stated) the results were Bfl-1 A1 inh -0.9, MsrA inhibitor 0.6, proCasp3 act -9.7, proCasp7 act 16.3 and MsrA act -9.7.
`COCC(=O)/C=C1\Sc2ccccc2N1C` gave Bfl-1 A1 inh -0.2, MsrA inhibitor 5.1*, proCasp3 act 1.1, proCasp7 act 4.4 and MsrA act -5.0.
CC1CCN(C2(O)C(=O)Nc3ccc(Cl)cc32)CC1 (configuration not stated) was read as Bfl-1 A1 inh 0.8, MsrA inhibitor -0.8, proCasp3 act -2.9, proCasp7 act 14.5 and MsrA act -2.6.
Screening Cc1cc2c(nc1C)CCCN2Cc1ccccc1C(F)(F)F returned MsrA inhibitor 0.4.
Cc1c(N2C(=O)/C(=C/c3ccccc3)SC2=S)c(=O)n(-c2ccccc2)n1C was read as Bfl-1 A1 inh 2.6, MsrA inhibitor 4.5*, proCasp3 act -10.2, proCasp7 act -23.5 and MsrA act -11.1.
COc1cccc(C(=O)N[C@@H](CC(C)C)C(=O)N2CCC[C@H]2C(=O)NCc2ccccc2)c1 was read as MsrA inhibitor -0.2.
For CC(C)NC(=O)c1cc2c(=O)n3ccccc3nc2s1 the results were Bfl-1 A1 inh 0.2, MsrA inhibitor 4.2, proCasp3 act -1.9, proCasp7 act 2.3 and MsrA act 0.5.
`C=CC(=O)N1C/C(=C/c2ccc(F)cc2)C(=O)/C(=C\c2ccc(F)cc2)C1` gave MsrA inhibitor 5.1* and MsrA act -5.7.
Cc1cc(N2CCN(CC(C)(C)O)C[C@@H]2C)ccc1N1CCN(Cc2ccccc2)[C@H](C)C1 was read as MsrA inhibitor -0.4.
For O=C(NCc1ccccc1)[C@@H]1CCCN1C(=O)[C@H]1CCCN1C(=O)c1ccccc1C(F)(F)F the results were MsrA inhibitor -0.8.
`CCN1CCN(CCCNC(=O)c2ccc(/C=C3/Sc4ccccc4N(Cc4ccccc4F)C3=O)cc2)CC1` gave Bfl-1 A1 inh 0.3, MsrA inhibitor -0.7, proCasp3 act -2.3, proCasp7 act -8.9 and MsrA act -1.4.
O=C(CSc1ncccc1C(=O)O)NC1CCCCC1 was read as Bfl-1 A1 inh 5.5*, MsrA inhibitor 0.3, proCasp3 act 4.2, proCasp7 act 2.9 and MsrA act -7.7.
Screening C[C@H](CO)N1C[C@H](C)[C@H](CN(C)C(=O)Nc2cccc(F)c2)OCc2cnnn2CCCC1=O returned MsrA inhibitor 0.1.
For Cc1cc(C)cc(N=Cc2c(O)c3ccccc3oc2=O)c1 the results were Bfl-1 A1 inh 10.3*, MsrA inhibitor -0.1, proCasp3 act 5.0, proCasp7 act 22.7 and MsrA act -5.1.
`COCCNC(=S)N/N=C/c1ccc2c(c1)OCCO2` gave Bfl-1 A1 inh -0.4, MsrA inhibitor 3.6, proCasp3 act -2.6, proCasp7 act -10.6 and MsrA act -2.5.
Screening O=C(N[C@H](Cc1ccccc1)C(=O)NCc1ccco1)[C@H]1O[C@@H](n2ccc(=O)[nH]c2=O)[C@H](O)[C@@H]1O returned MsrA inhibitor 0.2.
For N#C/C(=C\c1ccco1)C(=O)NCC1CCCO1 (configuration not stated) the results were Bfl-1 A1 inh 0.5, MsrA inhibitor 7.0*, proCasp3 act -7.2, proCasp7 act 9.0 and MsrA act -6.3.
Screening CCCOc1ccc(/C=C2\SC(=S)N(CC3CCCO3)C2=O)cc1 (configuration not stated) returned Bfl-1 A1 inh 0.2, MsrA inhibitor -0.1, proCasp3 act -7.0, proCasp7 act -2.7 and MsrA act -1.3.
CCOC(=O)C1C(=O)C=C(C)C(C(=O)OCC)C1c1cccc([N+](=O)[O-])c1 (configuration not stated) was read as Bfl-1 A1 inh 0.8, MsrA inhibitor 4.6*, proCasp3 act 12.8, proCasp7 act 3.2 and MsrA act 1.3.
COC(=O)[C@]12C[C@H](CC(=O)NCC3CCCCC3)C(=O)N(Cc3ccccc3)C1=C[C@H](C(C)C)O[C@@H]2C1CC1 was read as MsrA inhibitor 0.3.
Screening Cn1c(=O)c2c(c3ccccc31)OC(C)(C)C=C2 returned MsrA inhibitor 1.6.
For CCc1cccc(NC(=O)C2CCN(S(=O)(=O)c3ccc4c(c3)NC(=O)CO4)CC2)c1 the results were Bfl-1 A1 inh 9.7*, MsrA inhibitor -0.9, proCasp3 act 2.4, proCasp7 act 0.5 and MsrA act -1.9.
Screening Cc1cc(C)cc(NC(=O)/C(C#N)=C/c2cn(CC(=O)NCc3ccco3)c3ccccc23)c1 returned Bfl-1 A1 inh 16.6*, MsrA inhibitor -0.8, proCasp3 act -1.5, proCasp7 act -4.9 and MsrA act -9.3.
Screening O=C(O)c1cccc(NS(=O)(=O)c2ccc3nnn(O)c3c2)c1 returned Bfl-1 A1 inh 0.0, MsrA inhibitor 0.1, proCasp3 act 7.2, proCasp7 act -1.9 and MsrA act -5.2.
